Compound activity (PubChem)
Compounds with a hit are over-represented: about 6% of the library has one in this group of screens.
EphB4 antag: EphB4-ephrin-B2 interaction antagonists, primary screen, biochemical, TNYL-RAW peptide probe, fluorescence polarization | EphB4 LBD / TNYL-RAW-Alexa532 peptide | inhibition, % at 7 µM | actives 0.15% (n = 97,000) | AID 720, 2007;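 active means inhibition above the screen-wide mean inhibition plus 3 SD, cut at about 15% in these data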
Target sequence (P54760 whole entry, looked up, the tested form may be a part): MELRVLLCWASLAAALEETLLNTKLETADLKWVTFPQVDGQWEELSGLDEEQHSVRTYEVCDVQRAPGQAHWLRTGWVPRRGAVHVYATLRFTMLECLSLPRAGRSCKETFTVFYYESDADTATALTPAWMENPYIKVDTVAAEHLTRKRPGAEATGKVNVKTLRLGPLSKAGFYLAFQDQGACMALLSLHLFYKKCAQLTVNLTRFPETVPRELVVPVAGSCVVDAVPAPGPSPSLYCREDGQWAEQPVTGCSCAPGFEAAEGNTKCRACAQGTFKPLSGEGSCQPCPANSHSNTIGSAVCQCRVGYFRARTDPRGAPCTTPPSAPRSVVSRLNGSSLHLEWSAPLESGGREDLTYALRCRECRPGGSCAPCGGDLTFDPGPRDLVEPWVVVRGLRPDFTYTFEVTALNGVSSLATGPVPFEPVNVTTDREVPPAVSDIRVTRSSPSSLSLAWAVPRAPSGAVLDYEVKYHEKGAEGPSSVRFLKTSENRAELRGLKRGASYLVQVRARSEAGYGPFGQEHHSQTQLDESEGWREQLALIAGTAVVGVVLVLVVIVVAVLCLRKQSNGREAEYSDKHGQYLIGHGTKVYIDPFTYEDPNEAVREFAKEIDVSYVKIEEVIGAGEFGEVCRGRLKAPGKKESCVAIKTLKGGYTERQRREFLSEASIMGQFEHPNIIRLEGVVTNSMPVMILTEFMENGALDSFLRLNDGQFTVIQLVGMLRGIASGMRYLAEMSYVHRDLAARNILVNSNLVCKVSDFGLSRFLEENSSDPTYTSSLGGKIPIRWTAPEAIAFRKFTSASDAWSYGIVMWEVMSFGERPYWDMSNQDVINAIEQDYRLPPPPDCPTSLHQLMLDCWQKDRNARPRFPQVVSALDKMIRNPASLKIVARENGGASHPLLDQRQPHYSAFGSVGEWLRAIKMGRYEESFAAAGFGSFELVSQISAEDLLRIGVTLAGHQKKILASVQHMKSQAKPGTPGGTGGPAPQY
E coli WT exp: growth inhibitors of wild-type E. coli, primary screen, strain BW25113, expanded library, OD600; growth inhibition, % at 100 µM; actives 0.15% (n = 98,000); OD600 absorbance;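 active means growth inhibition above about 50% at one test dose, limit read from the data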;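 further: growth measured after 20 h incubation at 37 °C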
Ecoli tolC: growth inhibitors of E. coli tolC mutant, primary screen, strain BW25113 ΔtolC::kan, 384-well; OD615; growth inhibition, % at 10 µM (by protocol); actives 2.2% (n = 65,000);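 active means growth inhibition at or above a cutoff equal to the mean over every tested compound plus 3 SD, cut at about 60% in these data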;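 further: growth measured after 20 h incubation at 37 °C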
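Signal: optical density read at 615 nm; Assay system: E. coli ΔtolC::kan strain BW25113; Times: 20 h incubation with compound, 37 °C; Dosing: 10 µM final, single dose.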
PostGolgi ctrl: growth inhibition of yeast control strain, primary screen, counter-screen for post-Golgi transport modulator project | efflux-deficient yeast background strain, growth absorbance A615, 16 h | inhibition, % at 10 µM | actives 5% (n = 98,000)
PostGolgi yeast: phenotypic screen on post-Golgi transport, primary screen | actives 0.9% (n = 98,000) | post-Golgi transport phenotypic cell assay | AID 739, 2007 | inhibition, % at 10 µM;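 further: yeast cells grown in 1536-well plates; yeast grown about 18 h at 30C before absorbance read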
Of the large screens only hits and unclear results are named; the others gave an inactive call. Unless noted, no stated cut-off is given here; in the data, active means inhibition above about 30%; inactive means the rest.

CNC(=O)CN(c1ccc(F)cc1)S(=O)(=O)c1cc(C)ccc1OC	none (no result: Ecoli tolC)
Cc1ccc(Nc2nc(N)nc(CN3CCN(c4ccccc4)CC3)n2)cc1Cl	Ecoli tolC 77.0, PostGolgi ctrl 30.3
Cc1ccc(S(=O)(=O)N2CN(Cc3ccco3)c3nc4ccccc4nc32)cc1C	PostGolgi ctrl 32 (no result: Ecoli tolC)
Cc1csc(SCCn2c(N3CCN(c4ccccc4)CC3)nc3c2c(=O)[nH]c(=O)n3C)n1	none
O=C(c1cc2c(s1)-c1ccccc1S(=O)(=O)C2)N1CCN(Cc2ccccc2)CC1	none (no result: Ecoli tolC)
O=C(CSc1nc(Nc2ccccc2)nc(N2CCOCC2)n1)N1CCCC1	none
COc1ccc(O)c(C(=O)CC(=O)c2ccc(F)cc2)c1	Ecoli tolC 100, PostGolgi ctrl 35, PostGolgi yeast 33
Cc1cc(/C=N/n2cnnc2)c(C)n1-c1ccc(OCc2ccc(Cl)cc2Cl)cc1	PostGolgi ctrl 96 (no result: Ecoli tolC)
CCS(=O)(=O)CCSc1nc2ccccc2s1	none
CCn1c(N)nc2ccccc21	none
COc1cccc(-n2c(C)nc3c(cnn3-c3ccc(C)cc3)c2=O)c1	none
CCOC(=O)c1nnc(-c2ccc(C)cc2)nc1Oc1ccc(Cl)cc1Cl	PostGolgi ctrl 35 (no result: Ecoli tolC)
OC1(c2ccc(OC(F)F)cc2)CSC(=Nc2cccnc2)N1C1CC1 (centres undefined)	PostGolgi ctrl 30 (no result: Ecoli tolC)
CN(Cc1nc(-c2ccncc2)no1)S(=O)(=O)c1ccc(Br)cc1	PostGolgi ctrl 31
Cc1ccccc1Cn1c2ccccc2c2cnn(CC(=O)N3CCN(c4ccccc4)CC3)c(=O)c21	PostGolgi ctrl 42 (no result: Ecoli tolC)
CCn1c(=O)c2cc(S(=O)(=O)NC3CCCCC3)ccc2n(CC)c1=O	none
CCCCOC(=O)Cc1c(O)c2ccccc2[nH]c1=O	PostGolgi yeast 32
COc1ccc(C(=O)Nc2ccc(S(=O)(=O)N3CCCCC3C)cc2)c(OC)c1OC (centres undefined)	Ecoli tolC 66
O=c1[nH]c2cccnc2n1Cc1ccccc1	none (no result: Ecoli tolC)
COc1ccc(C(=O)c2ccccc2)c(O)c1	none
Cc1ccccc1NC1=C/C(=N\S(=O)(=O)c2cccs2)c2ccccc2C1=O	PostGolgi ctrl 101, PostGolgi yeast 107 (no result: Ecoli tolC)
C=CCNc1nc(-c2cccc(OC)c2O)nc2ccccc12	none
COC(=O)c1ccc(/C(O)=C(\C#N)c2nc3ccccc3s2)cc1	Ecoli tolC 65
Cc1ncc([N+](=O)[O-])n1CCOC(=O)c1ccc(Cl)cc1Cl	none (no result: Ecoli tolC)
Cc1ccc(S(=O)(=O)/N=C(\N)Nc2nc(C)c3ccc(C)cc3n2)cc1	none (no result: Ecoli tolC)
Cc1onc(-c2ccccc2)c1C(=O)Nc1ccc(S(=O)(=O)NC2=NCCCCC2)cc1	EphB4 antag 20.3
c1ccc(Nc2nc(N3CCNCC3)nc(N3CCOCC3)n2)cc1	none (no result: E coli WT exp, Ecoli tolC, PostGolgi ctrl, PostGolgi yeast)
CCOC(=O)Cc1csc(NC(=O)CSc2nc(N)c3c(C)c(C)sc3n2)n1	none (no result: Ecoli tolC)
OCCN(CCO)CC(O)COCCC12CC3CC(CC(C3)C1)C2 (centres undefined)	none (no result: Ecoli tolC)
COc1ccc(-c2noc(CCC(=O)N3CCN(c4cc(C)ccc4C)CC3)n2)cc1	none
O=C(CCCCCn1c(=O)[nH]c2ccsc2c1=O)NCc1ccc2c(c1)OCO2	none (no result: Ecoli tolC)
Cn1c(=O)c2nc(NCc3ccccc3)cnc2n(C)c1=O	PostGolgi yeast 35
COc1cc(OC)c(C(=O)Nc2cccc(C(C)=O)c2)cc1OC	none (no result: Ecoli tolC)
O=C(CSc1ncccc1-c1nc2ccccc2[nH]1)NCc1ccco1	PostGolgi yeast 33.9
O=C(Nc1ccc(C(F)(F)F)cc1)C1CCCN1S(=O)(=O)c1cccc2cccnc12 (centres undefined)	Ecoli tolC 76, PostGolgi ctrl 30
O=C(CSc1nn(-c2ccc(Cl)cc2)c(=S)s1)N1CCN(C(=O)c2ccco2)CC1	PostGolgi ctrl 51.8 (no result: EphB4 antag)
CCOC(=O)c1oc2ccccc2c1NC(=O)COc1cccc(OC)c1	none
COC(=O)c1ccsc1NC(=O)CN1CCN(c2ccc(F)cc2)CC1	Ecoli tolC 70
Cc1cc(C)c(-n2c(C)cc(/C=C3/NC(=O)NC3=O)c2C)c(C)c1	PostGolgi ctrl 64 (no result: Ecoli tolC)
O=C(Nc1cccc(Cl)c1)Nc1nccs1	E coli WT exp 77, Ecoli tolC 69
Cc1cc(C)cc(Nc2ncc3c(n2)CCCC3=O)c1	PostGolgi ctrl 33
O=c1[nH]c2ccc(Cl)cc2c(-c2ccccc2)c1N1CCN(c2ccccn2)CC1	PostGolgi ctrl 82, PostGolgi yeast 31 (no result: EphB4 antag)
COc1ccc(C(=O)CSc2nnc(-c3ccc(C)cc3)o2)cc1	none (no result: Ecoli tolC)
Cc1cc2c(=O)n(CC(=O)NCC(=O)N3CCN(Cc4ccccc4)CC3)cnc2s1	none (no result: EphB4 antag)
O=C(CSc1nc(Nc2ccccc2)nc(N2CCOCC2)n1)N1CCc2ccccc21	PostGolgi ctrl 54
CCOC(=O)N/N=C\c1ccc([N+](=O)[O-])o1	E coli WT exp 100.0 (no result: Ecoli tolC)
Cc1cc(C)c(C#N)c(SC(F)F)n1	none (no result: Ecoli tolC)
Cc1ccc(NC(=O)CSC2=C(C#N)C(c3ccco3)C3=C(CC(C)(C)CC3=O)N2)cc1 (centres undefined)	Ecoli tolC 69.1
Nc1nc(SCC(=O)NC2CCCCCC2)[nH]c(=O)c1-c1ccccc1	none (no result: Ecoli tolC)
Cc1ccc(Sc2oc(/C=N/n3cnnc3)cc2Br)cc1	PostGolgi ctrl 44
Cc1ccc(-c2noc(CN(C(=O)C(c3ccccc3)c3ccccc3)C(C)C)n2)cc1	none (no result: Ecoli tolC)
Cc1cc(C2C(C#N)=C(N)OC3=C2C(=O)CCC3)c(C)s1 (centres undefined)	none (no result: Ecoli tolC)
COc1ccccc1-c1cc(C(F)(F)F)nc(S(=O)(=O)CCCC(=O)NC(C)C)n1	PostGolgi ctrl 43
Clc1ccsc1-c1csc(-c2cccnc2)n1	PostGolgi ctrl 85, PostGolgi yeast 81 (no result: Ecoli tolC)
COCC(=O)OCC(=O)Nc1cc(C(C)(C)C)nn1-c1ccccc1	none (no result: Ecoli tolC)
CC1(C)Cc2c(c(N3CCCC3)nc3sc4c(N5CCN(CCO)CC5)ncnc4c23)CO1	Ecoli tolC 65
O=S(=O)(Nc1ccc(Cc2ccncc2)cc1)c1ccc(Cl)c(Cl)c1	PostGolgi ctrl 96.1, PostGolgi yeast 106.8 (no result: Ecoli tolC)
COc1ccc(/C=C/C(=O)c2ccc(NC(=O)c3cccs3)cc2)cc1OC	PostGolgi ctrl 54.1 (no result: Ecoli tolC)
CCc1cccc(NC(=O)CN(c2ccc(OC)cc2)S(=O)(=O)c2c(C)n[nH]c2C)c1	none
CCCNC(=O)Cn1cnc2sc(C(=O)N3CCN(CCC)CC3)c(C)c2c1=O	none (no result: EphB4 antag)
CCn1c(=O)cc(OCC(=O)N2CCN(C(=O)c3ccco3)CC2)c2ccccc21	none
Cc1cc(/C=C2\SC(=Nc3ccccc3)NC2=O)c(C)n1-c1ccc(S(N)(=O)=O)cc1	none (no result: Ecoli tolC)
Cc1nc2nc(NCc3cccs3)nn2c(C)c1Cl	none (no result: Ecoli tolC)
CC(=O)Nc1ccc(S(=O)(=O)N2CCCc3ccccc32)cc1	none
O=C(NCCc1ccccc1)C1CCN(S(=O)(=O)N2CCCC2)CC1	PostGolgi yeast 33.3 (no result: EphB4 antag)
CC(=O)Oc1ccc(C(=O)Nc2nnc(C)s2)cc1	PostGolgi yeast 30
COc1ccc(C2/C(=C(\O)c3cccc(OC)c3)C(=O)C(=O)N2c2ccccn2)cc1 (centres undefined)	none (no result: Ecoli tolC)
CCC(Oc1ccccc1)C(=O)Nc1nnc(C)s1 (centres undefined)	PostGolgi ctrl 31.0
CCN(CC)c1nc(-c2cccc(OC)c2O)nc2ccccc12	PostGolgi ctrl 31.8
